In ChEMBL document CHEMBL4346654 (Eur J Med Chem, 2019):
Converted amounts (≈) assume the structure as drawn.

Columns and labels:
[1] = tested on: Staphylococcus aureus; assay: Antibacterial activity against MLS-resistant Staphylococcus aureus PU 32 expressing inducible ermA gene assessed as reduction in microbial growth by CLSI based two-fold broth dilution method; format: functional
[2] = tested on: Streptococcus pneumoniae; assay: Antibacterial activity against erythromycin-susceptible Streptococcus pneumoniae ATCC49619 assessed as reduction in microbial growth by CLSI based two-fold broth dilution method; format: functional
[3] = tested on: Streptococcus pneumoniae; assay: Bactericidal activity against erythromycin-susceptible Streptococcus pneumoniae ATCC49619 pretreated followed by subculture in absence of compound measured after 24 hrs; format: functional
Outline: (§1)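 Isolates were identified by 16S rDNA sequencing. MIC was determined by CLSI-recommended two-fold broth dilution. For MBC, samples from 1–8 fold MIC were transferred to culture medium and subcultured for 24 h without antibiotic.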

[4] = tested on: Haemophilus influenzae; assay: Antibacterial activity against azithromycin-susceptible Haemophilus influenzae ATCC 49247 assessed as reduction in microbial growth by CLSI based two-fold broth dilution method; format: functional
[5] = tested on: Streptococcus pneumoniae; assay: Antibacterial activity against Streptococcus pneumoniae 07P390 expressing constitutive ermB gene assessed as reduction in microbial growth by CLSI based two-fold broth dilution method; format: functional
[6] = tested on: Streptococcus pneumoniae; assay: Antibacterial activity against penicillin-susceptible Streptococcus pneumoniae PU 09 expressing mef gene assessed as reduction in microbial growth by CLSI based two-fold broth dilution method; format: functional
[7] = tested on: Streptococcus pneumoniae; assay: Bactericidal activity against penicillin-susceptible Streptococcus pneumoniae PU 09 expressing mef gene pretreated followed by subculture in absence of compound measured after 24 hrs; format: functional; outline: as §1
[8] = tested on: Streptococcus pneumoniae; assay: Selectivity ratio of MBC to MIC for penicillin-susceptible Streptococcus pneumoniae PU 09 expressing mef gene; format: functional; outline: as §1
[9] = tested on: Streptococcus pneumoniae; assay: Bactericidal activity against Streptococcus pneumoniae 07P390 expressing constitutive ermB gene pretreated followed by subculture in absence of compound measured after 24 hrs; format: functional; outline: as §1
[10] = tested on: Streptococcus pneumoniae; assay: Selectivity ratio of MBC to MIC for Streptococcus pneumoniae 07P390 expressing constitutive ermB gene; format: functional; outline: as §1
[11] = tested on: Haemophilus influenzae; assay: Bactericidal activity against azithromycin-susceptible Haemophilus influenzae ATCC 49247 pretreated followed by subculture in absence of compound measured after 24 hrs; format: functional; outline: as §1
[12] = tested on: Haemophilus influenzae; assay: Selectivity ratio of MBC to MIC for azithromycin-susceptible Haemophilus influenzae ATCC 49247; format: functional; outline: as §1
[13] = tested on: Streptococcus pyogenes; assay: Antibacterial activity against MLS-resistant Streptococcus pyogenes 01-968 expressing inducible ermB gene assessed as reduction in microbial growth by CLSI based two-fold broth dilution method; format: functional
[14] = tested on: Streptococcus pyogenes; assay: Bactericidal activity against MLS-resistant Streptococcus pyogenes 01-968 expressing inducible ermB gene pretreated followed by subculture in absence of compound measured after 24 hrs; format: functional
Outline: (§2)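 MBC assay. Following MIC determination by CLSI standard two-fold broth dilution, samples at 1–8 fold MIC were transferred to fresh culture medium. They were subcultured for 24 h without antibiotic. Isolates were identified by 16S rDNA sequencing. S. aureus ATCC 29213 was used as a control strain.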

[15] = tested on: Streptococcus pyogenes; assay: Selectivity ratio of MBC to MIC for MLS-resistant Streptococcus pyogenes 01-968 expressing inducible ermB gene; format: functional
Outline: (§3)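 MBC/MIC ratio. MIC was measured by CLSI standard two-fold broth dilution. MBC was measured by transferring samples at 1–8 fold MIC to culture medium and subculturing for 24 h without antibiotic. Isolates were identified by 16S rDNA sequencing.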

[16] = tested on: Staphylococcus aureus; assay: Bactericidal activity against MLS/methicillin-resistant Staphylococcus aureus PU 32 expressing inducible ermA gene pretreated followed by subculture in absence of compound measured after 24 hrs; format: functional; outline: as §2
[17] = tested on: Staphylococcus aureus; assay: Selectivity ratio of MBC to MIC for MLS/methicillin-resistant Staphylococcus aureus PU 32 expressing inducible ermA gene; format: functional; outline: as §3
[18] = tested on: Staphylococcus aureus; assay: Antibacterial activity against MLS-resistant Staphylococcus aureus PU 20 expressing constitutive ermC gene assessed as reduction in microbial growth by CLSI based two-fold broth dilution method; format: functional
[19] = tested on: Staphylococcus aureus; assay: Bactericidal activity against MLS-resistant Staphylococcus aureus PU 20 expressing constitutive ermC gene pretreated followed by subculture in absence of compound measured after 24 hrs; format: functional; outline: as §2
[20] = tested on: Streptococcus pyogenes; assay: Antibacterial activity against MLS-resistant Streptococcus pyogenes 12-206 expressing constitutive ermA gene assessed as reduction in microbial growth by CLSI based two-fold broth dilution method; format: functional
[21] = tested on: Streptococcus pyogenes; assay: Bactericidal activity against MLS-resistant Streptococcus pyogenes 12-206 expressing constitutive ermA gene pretreated followed by subculture in absence of compound measured after 24 hrs; format: functional; outline: as §2
[22] = tested on: Streptococcus pyogenes; assay: Selectivity ratio of MBC to MIC for MLS-resistant Streptococcus pyogenes 12-206 expressing constitutive ermA gene; format: functional; outline: as §3
[23] = tested on: Streptococcus pyogenes; assay: Antibacterial activity against Streptococcus pyogenes 12-207 expressing mef gene assessed as reduction in microbial growth by CLSI based two-fold broth dilution method; format: functional
[24] = tested on: Streptococcus pyogenes; assay: Bactericidal activity against Streptococcus pyogenes 12-207 expressing mef gene pretreated followed by subculture in absence of compound measured after 24 hrs; format: functional; outline: as §1
[25] = tested on: Streptococcus pyogenes; assay: Selectivity ratio of MBC to MIC for Streptococcus pyogenes 12-207 expressing mef gene; format: functional; outline: as §1
[26] = tested on: Moraxella catarrhalis; assay: Antibacterial activity against erythromycin-susceptible Moraxella catarrhalis 13L332 assessed as reduction in microbial growth by CLSI based two-fold broth dilution method; format: functional
[27] = tested on: Moraxella catarrhalis; assay: Bactericidal activity against erythromycin-susceptible Moraxella catarrhalis 13L332 pretreated followed by subculture in absence of compound measured after 24 hrs; format: functional; outline: as §1
[28] = tested on: Moraxella catarrhalis; assay: Selectivity ratio of MBC to MIC for erythromycin-susceptible Moraxella catarrhalis 13L332; format: functional; outline: as §1
[29] = AUCinfinity in Sprague-Dawley rat at 20 mg/kg, po after 0.25 to 24 hrs by LC-MS/MS analysis; format: ADME, organism-based; parameters: dose 20 mg/kg, time infinity, route oral; settings: Sprague-Dawley, in vivo
Outline: (§4)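 Male SD rats were given a single 20 mg/Kg oral dose. Blood was sampled at 0.25, 0.5, 1, 2, 4, 6, 8 and 24 h and centrifuged at 2500 g for 5 min at 4 °C. Drug levels were quantified by LC-MS/MS. t1/2, Cmax, Tmax, CL, MRT and AUC were calculated from the concentration–time data.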

[30] = AUC (0 to t) in Sprague-Dawley rat at 20 mg/kg, po after 0.25 to 24 hrs by LC-MS/MS analysis; format: ADME, organism-based; parameters: time upper 24 hr, dose 20 mg/kg, time lower 0.25 hr, route oral; settings: in vivo; outline: as §4
[31] = Systemic plasma clearance in Sprague-Dawley rat at 20 mg/kg, po after 0.25 to 24 hrs by LC-MS/MS analysis; format: ADME, organism-based; outline: as §4
[32] = Half life in Sprague-Dawley rat at 20 mg/kg, po after 0.25 to 24 hrs by LC-MS/MS analysis; format: ADME, organism-based; settings: in vivo; outline: as §4
[33] = MRT in Sprague-Dawley rat at 20 mg/kg, po after 0.25 to 24 hrs by LC-MS/MS analysis; format: ADME, organism-based; settings: in vivo; outline: as §4
[34] = Tmax in Sprague-Dawley rat at 20 mg/kg, po after 0.25 to 24 hrs by LC-MS/MS analysis; format: ADME, organism-based; settings: in vivo; outline: as §4
[35] = Cmax in Sprague-Dawley rat at 20 mg/kg, po after 0.25 to 24 hrs by LC-MS/MS analysis; format: ADME, organism-based; parameters: dose 20 mg/kg, route oral; settings: in vivo; outline: as §4
[36] = target: T1, Cytochrome P450 3A4 (Homo sapiens, UniProt P08684); assay: Inhibition of CYP3A4 in human liver microsomes assessed as reduction in metabolite formation using midazolam as substrate incubated for 10 mins in presence of NADPH by HPLC based mass spectrometric method; format: ADME
T1 sequence (P08684 whole entry): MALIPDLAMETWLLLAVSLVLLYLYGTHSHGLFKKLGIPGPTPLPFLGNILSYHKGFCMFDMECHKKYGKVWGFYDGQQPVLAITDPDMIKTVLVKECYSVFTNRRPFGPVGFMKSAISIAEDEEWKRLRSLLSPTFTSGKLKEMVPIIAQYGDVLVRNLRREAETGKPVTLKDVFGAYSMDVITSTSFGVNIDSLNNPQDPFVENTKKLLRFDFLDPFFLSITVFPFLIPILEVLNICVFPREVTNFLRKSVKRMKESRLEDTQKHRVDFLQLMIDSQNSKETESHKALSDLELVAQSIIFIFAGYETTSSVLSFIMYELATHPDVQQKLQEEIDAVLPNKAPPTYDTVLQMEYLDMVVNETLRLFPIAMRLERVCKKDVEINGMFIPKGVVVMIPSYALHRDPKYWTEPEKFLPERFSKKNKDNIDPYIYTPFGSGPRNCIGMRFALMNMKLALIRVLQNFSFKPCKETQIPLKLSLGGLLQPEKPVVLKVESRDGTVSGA
Outline: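 Human liver microsome CYP3A4 with midazolam substrate in 0.1 M potassium phosphate buffer was prewarmed at 37 °C for 5 min. Compound and 25 mM NADPH solution (stock) were added, then incubated at 37 °C for 10 min. Ketoconazole served as the positive inhibitor. Metabolite was measured by UPLC–triple quadrupole MS as the metabolite/internal standard peak area ratio, and IC50 was derived by curve fitting.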

[37] = tested on: Rattus norvegicus; assay: Ratio of test compound half life to telithromycin half life in Sprague-Dawley rat at 20 mg/kg, po after 0.25 to 24 hrs by LC-MS/MS analysis; format: ADME, organism-based; settings: in vivo
[38] = Ratio of test compound MRT to telithromycin MRT in Sprague-Dawley rat at 20 mg/kg, po after 0.25 to 24 hrs by LC-MS/MS analysis; format: ADME, organism-based; settings: in vivo
[39] = target: T1, Cytochrome P450 3A4; assay: Inhibition of CYP3A4 (unknown origin); format: ADME

CC[C@H]1OC(=O)[C@@](C)(F)C(=O)[C@H](C)[C@@H](O[C@@H]2O[C@H](C)C[C@H](N(C)C)[C@H]2O)[C@](C)(OC)C[C@@H](C)/C(=N\OCC#Cc2ccc3c(c2)c(=O)c(C(N)=O)cn3CC)[C@H](C)[C@H]2OC(=O)O[C@@]21C
MIC [1]: 1 µg/mL | MIC [2]: ≤ 8 ng/mL | MBC [3]: ≤ 8 ng/mL | MIC [4]: 16 µg/mL | MIC [5]: 0.125 µg/mL | MIC [6]: 0.25 µg/mL | MBC [7]: 0.5 µg/mL (≈ 0.556 µM) | Selectivity ratio [8]: 2 | MBC [9]: > 1 µg/mL | Selectivity ratio [10]: >8 | MBC [11]: 32 µg/mL (≈ 35.6 µM) | Selectivity ratio [12]: 2 | MIC [13]: ≤ 2 ng/mL | MBC [14]: > 0.016 µg/mL | Selectivity ratio [15]: >8 | MBC [16]: 8 µg/mL (≈ 8.9 µM) | Selectivity ratio [17]: 8 | MIC [18]: 128 µg/mL | MBC [19]: > 256 µg/mL | MIC [20]: 0.125 µg/mL | MBC [21]: > 1 µg/mL | Selectivity ratio [22]: >8 | MIC [23]: 0.125 µg/mL | MBC [24]: 0.5 µg/mL (≈ 0.556 µM) | Selectivity ratio [25]: 4 | MIC [26]: 4 µg/mL | MBC [27]: 32 µg/mL (≈ 35.6 µM) | Selectivity ratio [28]: 8 | AUC(0-inf) [29]: 281 ng·h/mL | AUC(0-t) [30]: 228 ng·h/mL | CL/F [31]: 1190 mL/min/kg | half-life [32]: 192 min | MRT [33]: 8.53 h | Tmax [34]: 7 h | Cmax [35]: 43.5 ng/mL | IC50 [36]: 7.32 µM | Ratio [37]: 2.5 to 3.6 | Ratio [38]: 2.3 to 2.6

CC[C@H]1OC(=O)[C@H](C)C(=O)[C@H](C)[C@@H](O[C@@H]2O[C@H](C)C[C@H](N(C)C)[C@H]2O)[C@](C)(OCC=Cc2cnc3ccccc3c2)C[C@@H](C)C(=O)[C@H](C)[C@H]2NC(=O)O[C@@]21C [CETHROMYCIN]
IC50 [39]: 2700 nM
